In ChEMBL document CHEMBL1932986, “Synthesis and in vitro antimycobacterial activity of compounds derived from (R)- and (S)-2-amino-1-butanol - The crucial role of the configuration” (Eur J Med Chem, 2012):
≈ marks a conversion by molar mass, not a printed value. Calls of active or inactive are those of the source. The rule behind the calls is not given here.

Key:
[1] = test system: Mycobacterium tuberculosis; experiment: Antimycobacterial activity against Mycobacterium tuberculosis H37Rv after 45 days; format: functional
In short: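 Canetti proportion method. Compound in DMSO is added to Löwenstein–Jensen egg medium before coagulation (30 min, 85 °C), tested at three levels plus a lower one where needed. Tubes are inoculated with H37Rv at 10⁵ cells/ml and incubated 45 days at 37 °C. Colony counts versus drug-free control give percentage inhibition.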

HEK-293T = experiment: Cytotoxicity against human HEK293T cells after 72 hrs by MTT assay; format: cell-based
In short: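 293T cells in RPMI-1640 with 10% heat-inactivated FCS and 2 mM L-glutamine, 37 °C, 5% CO2. Cells seeded at 3.5 × 10⁵ cells/ml, grown 24 h, then exposed 72 h to DMSO-diluted compounds (final solvent ≤0.5%), ≥8 wells per concentration. MTT added 4 h, formazan dissolved in 5% HCOOH/2-propanol, absorbance read at 580 nm. IC50 obtained by sigmoidal nonlinear regression against untreated control.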

[2] = Selectivity index, ratio of IC50 for human HEK293T cells to MIC for Mycobacterium tuberculosis H37Rv; format: functional, HEK-293T
[3] = Solubility of the compound in deionized water; format: physicochemical
[4] = test system: Mycobacterium tuberculosis; experiment: Ratio of ethambutol dihydrochloride MIC to compound MIC for Mycobacterium tuberculosis H37Rv; format: functional
Bacillus subtilis [5] = experiment: Antibacterial activity against Bacillus subtilis ATCC 6633 at 50 mg/ml after 24 hrs by agar diffusion test; format: functional
In short: (§1)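 Agar diffusion: wells in agar filled with […] DMSO solution of compound at various concentrations; diameter of clear zone around application point measured. Bacteria grown 24 h at 37 °C on nutrient agar. Compounds first screened at 50 mg/ml; those active then tested at lower concentrations. Bracketed value = lowest concentration (mg/ml) giving zone >11 mm, reported only if activity retained at ≤1.25 mg/ml.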

Bacillus [6] = experiment: Antibacterial activity against Bacillus idosus B 241 at 50 mg/ml after 24 hrs by agar diffusion test; format: functional; in short: as §1
Priestia megaterium [7] = experiment: Antibacterial activity against Bacillus megaterium NRRL 1353895 at 50 mg/ml after 24 hrs by agar diffusion test; format: functional; in short: as §1
Bacillus mycoides [8] = experiment: Antibacterial activity against Bacillus mycoides DSMZ 274 at 50 mg/ml after 24 hrs by agar diffusion test; format: functional; in short: as §1
Bacillus cereus [9] = experiment: Antibacterial activity against Bacillus cereus ATCC 11778 at 50 mg/ml after 24 hrs by agar diffusion test; format: functional; in short: as §1
Acinetobacter johnsonii [10] = experiment: Antibacterial activity against Acinetobacter johnsonii ATCC 17909 at 50 mg/ml after 24 hrs by agar diffusion test; format: functional; in short: as §1
Staphylococcus aureus [11] = experiment: Antibacterial activity against Staphylococcus aureus NRRL B 313 at 50 mg/ml after 24 hrs by agar diffusion test; format: functional
In short: (§2)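 Agar diffusion: bacteria grown 24 h at 37 °C on nutrient agar. Wells in the agar are filled with […] of compound solution in DMSO at various concentrations. The diameter of the clear zone around the application point is measured. Bracketed values give the lowest concentration (mg/ml) that produces a zone >11 mm. A first screen is run at 50 mg/ml.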

Micrococcus luteus [12] = experiment: Antibacterial activity against Sarcina lutea ATCC 9341 at 50 mg/ml after 24 hrs by agar diffusion test; format: functional; in short: as §2
Micrococcus luteus [13] = experiment: Antibacterial activity against Micrococcus luteus ATCC 9631 at 50 mg/ml after 24 hrs by agar diffusion test; format: functional; in short: as §1
Escherichia coli [14] = experiment: Antibacterial activity against Escherichia coli ATCC 8739 at 50 mg/ml after 24 hrs by agar diffusion test; format: functional; in short: as §1
Candida tropicalis [15] = experiment: Antifungal activity against Candida tropicalis ATCC 20336 at 50 mg/ml after 72 hrs by agar diffusion test; format: functional
In short: (§3)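 Agar diffusion: yeasts grown on yeast peptone dextrose agar and fungi on potato dextrose agar. Wells are filled with […] of compound solution in DMSO at various concentrations, and the clear-zone diameter is measured. Bracketed values give the lowest concentration (mg/ml) that produces a zone >11 mm. A first screen is run at 50 mg/ml.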

Saccharomyces cerevisiae [16] = experiment: Antifungal activity against Saccharomyces cerevisiae ATCC 9763 at 50 mg/ml after 72 hrs by agar diffusion test; format: functional; in short: as §3
Penicillium chrysogenum [17] = experiment: Antifungal activity against Penicillium chrysogenum CECT 2802 at 50 mg/ml after 72 hrs by agar diffusion test; format: functional; in short: as §3
Penicillium chrysogenum [18] = experiment: Antifungal activity against Penicillium chrysogenum CECT 2802 at 2 mg/ml after 72 hrs by agar diffusion test; format: functional, organism-based; in short: as §3
Saccharomyces cerevisiae [19] = experiment: Antifungal activity against Saccharomyces cerevisiae ATCC 9763 at 2 mg/ml after 72 hrs by agar diffusion test; format: functional, organism-based; in short: as §3
Candida tropicalis [20] = experiment: Antifungal activity against Candida tropicalis ATCC 20336 at 2 mg/ml after 72 hrs by agar diffusion test; format: functional, organism-based; in short: as §3
Escherichia coli [21] = experiment: Antibacterial activity against Escherichia coli ATCC 8739 at 2 mg/ml after 24 hrs by agar diffusion test; format: functional, organism-based; in short: as §1
Micrococcus luteus [22] = experiment: Antibacterial activity against Micrococcus luteus ATCC 9631 at 2 mg/ml after 24 hrs by agar diffusion test; format: functional, organism-based; in short: as §1
Micrococcus luteus [23] = experiment: Antibacterial activity against Sarcina lutea ATCC 9341 at 2 mg/ml after 24 hrs by agar diffusion test; format: functional, organism-based; in short: as §1
Staphylococcus aureus [24] = experiment: Antibacterial activity against Staphylococcus aureus NRRL B 313 at 2 mg/ml after 24 hrs by agar diffusion test; format: functional, organism-based; in short: as §2
Acinetobacter johnsonii [25] = experiment: Antibacterial activity against Acinetobacter johnsonii ATCC 17909 at 2 mg/ml after 24 hrs by agar diffusion test; format: functional; in short: as §1
Bacillus cereus [26] = experiment: Antibacterial activity against Bacillus cereus ATCC 11778 at 2 mg/ml after 24 hrs by agar diffusion test; format: functional, organism-based; in short: as §1
Bacillus mycoides [27] = experiment: Antibacterial activity against Bacillus mycoides DSMZ 274 at 2 mg/ml after 24 hrs by agar diffusion test; format: functional, organism-based; in short: as §1
Priestia megaterium [28] = experiment: Antibacterial activity against Bacillus megaterium NRRL 1353895 at 2 mg/ml after 24 hrs by agar diffusion test; format: functional, organism-based; in short: as §1
Bacillus [29] = experiment: Antibacterial activity against Bacillus idosus B 241 at 2 mg/ml after 24 hrs by agar diffusion test; format: functional, organism-based; in short: as §1
Bacillus subtilis [30] = experiment: Antibacterial activity against Bacillus subtilis ATCC 6633 at 2 mg/ml after 24 hrs by agar diffusion test; format: functional, organism-based; in short: as §1

| SMILES | MIC [1] [µM] | diameter of the inhibition zone (DIZ) (Bacillus subtilis [5]) | diameter of the inhibition zone (DIZ) (Bacillus [6]) | diameter of the inhibition zone (DIZ) (Priestia megaterium [7]) | diameter of the inhibition zone (DIZ) (Bacillus mycoides [8]) | diameter of the inhibition zone (DIZ) (Bacillus cereus [9]) | diameter of the inhibition zone (DIZ) (Acinetobacter johnsonii [10]) | diameter of the inhibition zone (DIZ) (Staphylococcus aureus [11]) | diameter of the inhibition zone (DIZ) (Micrococcus luteus [12]) | diameter of the inhibition zone (DIZ) (Micrococcus luteus [13]) | diameter of the inhibition zone (DIZ) (Candida tropicalis [15]) | diameter of the inhibition zone (DIZ) (Saccharomyces cerevisiae [16]) | diameter of the inhibition zone (DIZ) (Penicillium chrysogenum [17]) | also measured |
| --- | --- | --- | --- | --- | --- | --- | --- | --- | --- | --- | --- | --- | --- | --- |
| CC[C@H](CO)NC(=O)c1ccccc1C(=O)N[C@H](CC)CO | 0.65 (≈ 0.2 µg/mL) | inactive | inactive | inactive | inactive | inactive | inactive | inactive | inactive | inactive | inactive | inactive | inactive | IC50 (HEK-293T): 244 µM; Selectivity Index [2]: 375.4; solubility [3]: 46 mg/mL (≈ 149 mM); Ratio [4]: 5; diameter of the inhibition zone (DIZ) (Escherichia coli [14]): inactive |
| CC[C@H](CO)N1C(=O)c2ccccc2C1=O | > 22.8 | inactive | inactive | inactive | inactive | inactive | inactive | inactive | inactive | inactive | inactive | inactive | inactive | diameter of the inhibition zone (DIZ) (Penicillium chrysogenum [18]): inactive; diameter of the inhibition zone (DIZ) (Saccharomyces cerevisiae [19]): inactive; diameter of the inhibition zone (DIZ) (Candida tropicalis [20]): inactive; diameter of the inhibition zone (DIZ) (Escherichia coli [21]): inactive; diameter of the inhibition zone (DIZ) (Micrococcus luteus [22]): inactive; diameter of the inhibition zone (DIZ) (Micrococcus luteus [23]): inactive; diameter of the inhibition zone (DIZ) (Staphylococcus aureus [24]): inactive; diameter of the inhibition zone (DIZ) (Acinetobacter johnsonii [25]): inactive; diameter of the inhibition zone (DIZ) (Bacillus cereus [26]): inactive; diameter of the inhibition zone (DIZ) (Bacillus mycoides [27]): inactive; diameter of the inhibition zone (DIZ) (Priestia megaterium [28]): inactive; diameter of the inhibition zone (DIZ) (Bacillus [29]): inactive; diameter of the inhibition zone (DIZ) (Bacillus subtilis [30]): inactive; zone of inhibition at 50000 µg/mL (Escherichia coli [14]; ATCC 8739, 24 h, read-out: DIZ): 11 mm |
